Calls of active or inactive are those of the source. No cut-off for these calls is given here.

The subject of data set [1] is HGC-27. Kind of data set: Antiproliferative activity against human HGC27 cells after 72 hrs by MTT assay. The class given is functional, cell-based. Particulars: HGC-27, 72 h. The essentials: (§1)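 Cells in exponential growth plated at 3,000 per well, left 24 h, then medium replaced with fresh medium carrying a range of compound concentrations; 72 h exposure, MTT read at 570 nm.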

For another data set, the system named is MGC-803. Kind of data set: Antiproliferative activity against human MGC803 cells after 72 hrs by MTT assay. The class given is functional, cell-based. Particulars: MGC-803, 72 h. The essentials: as §1
In general terms: Tetrazolium dyes change colour on reduction, which living cells bring about.

The next data set has as its system MCF7. Kind of data set: Antiproliferative activity against human MCF7 cells after 72 hrs by MTT assay. Type of data set: functional, cell-based. Conditions: MCF7, 72 h. The essentials:
as §1

The next data set deals with ECa-109 cell line. Kind of data set: Antiproliferative activity against human EC109 cells after 72 hrs by MTT assay. Type of data set: functional, cell-based. Particulars: ECa-109, 72 h. The essentials:
as §1

The next data set relates to GES1. Kind of data set: Cytotoxicity against human GES-1 cells assessed as reduction in cell viability after 72 hrs by MTT assay. Type of data set: cell-based. Particulars: GES1, 72 h. The essentials:
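Normal human gastric epithelial cells in exponential growth seeded at 3,000 cells/well, allowed 24 h, then medium replaced with fresh medium containing a range of compound concentrations. Exposure 72 h, then MTT, viability read at 570 nm.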

The test system of data set [2] is HGC-27. Kind of data set: Induction of apoptosis in human HGC27 cells assessed as apoptotic cells at 1 uM after 24 hrs by Annexin-V-FITC/propidium iodide-double staining based flow cytometry (reference value: 1.8%). The class given is functional. A general note: Flow cytometry measures light scatter and fluorescence of single cells or particles in a stream.
Data set [3] relates to HGC-27. Description: Induction of apoptosis in human HGC27 cells assessed as apoptotic cells at 5 uM after 24 hrs by Annexin-V-FITC/propidium iodide-double staining based flow cytometry (reference value: 1.8%). The class given is functional.
The subject of data set [4] is HGC-27. Kind of data set: Induction of apoptosis in human HGC27 cells assessed as decrease in Bcl2 expression up to 5 uM after 24 hrs by Western blot analysis. Type of data set: functional, cell-based. The essentials: (§2)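 HGC-27 exposed to compound at several concentrations for 24 h, lysed in RIPA with protease inhibitors for 30 min, spun at 12,000 rpm for 10 min at 4 °C. Protein measured by BCA, run on SDS-PAGE, transferred to nitrocellulose. Blocked with 5% skim milk for 2 h, primary antibodies overnight at 4 °C, secondary 1:5000 for 2 h, ECL detection.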
(In general: A western blot detects proteins with antibodies after separation by electrophoresis.)

The test system of data set [5] is HGC-27. Kind of data set: Induction of apoptosis in human HGC27 cells assessed as chromatin shrinkage at 2 to 5 uM after 24 hrs by Hoechst 33258 staining-based fluorescence microscopy. Type of data set: functional, cell-based. A digest of the protocol:
(§3)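 HGC-27 at 2×10⁵/well attached overnight, exposed to compound at several concentrations for 24 h, then stained with Hoechst 33258 for 30 min in the dark. Morphology scored by fluorescence microscopy.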

Data set [6] deals with HGC-27. Kind of data set: Induction of apoptosis in human HGC27 cells assessed as increase in Bax expression after 24 hrs by Western blot analysis. The class given is functional, cell-based. A digest of the protocol: as §2
Data set [7] deals with HGC-27. Description: Induction of apoptosis in human HGC27 cells assessed as apoptotic cells at 2 uM after 24 hrs by Annexin-V-FITC/propidium iodide-double staining based flow cytometry (reference value: 1.8%). Type of data set: functional.
Data set [8] relates to HGC-27. Kind of data set: Induction of apoptosis in human HGC27 cells assessed as increase in cleaved caspase 3 expression after 24 hrs by Western blot analysis. The class given is functional, cell-based. A digest of the protocol:
as §2

In data set [9] the test system is HGC-27. Description: Antimigratory activity in human HGC27 cells after 48 hrs by wound healing assay. Type of data set: functional, cell-based. A digest of the protocol:
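HGC-27 grown in 24-well plates, monolayer scratched with a 10 µL pipette tip, then exposed to compound at several concentrations. Wound closure photographed by inverted microscope after the incubation times stated.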

For data set [10], the system named is HGC-27. Description: Inhibition of colony formation in human HGC27 cells at 4 uM after 9 days by crystal violet staining based assay. Type of data set: functional. Conditions: HGC-27, 216 h. A digest of the protocol: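 HGC-27 seeded at 1000 cells/well, 24 h, then fresh medium with compound for 9 days. PBS washes, 4% paraformaldehyde fixation, 0.1% crystal violet stain. Colonies (>10 cells) counted from images. Inhibition rate = (1 − treated count/control count) × 100%. Triplicate.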

Data set [11] has as its system HGC-27. Description: Induction of apoptosis in human HGC27 cells after 24 hrs by Annexin-V-FITC/propidium iodide-double staining based flow cytometry. The class given is functional, cell-based.
The subject of data set [12] is HGC-27. Kind of data set: Induction of apoptosis in human HGC27 cells assessed as increase in cleaved caspase 9 expression after 24 hrs by Western blot analysis. Type of data set: functional, cell-based. The essentials:
as §2

For data set [13], the system named is HGC-27. Description: Induction of apoptosis in human HGC27 cells assessed as cell rounding at 2 to 5 uM after 24 hrs by Hoechst 33258 staining-based fluorescence microscopy. The class given is functional. The essentials: as §3
Data set [14] concerns HGC-27. Kind of data set: Induction of apoptosis in human HGC27 cells assessed as formation of apoptotic bodies at 2 to 5 uM after 24 hrs by Hoechst 33258 staining-based fluorescence microscopy. The class given is functional, cell-based. The essentials:
as §3

Data set [15] in a line: Selectivity index, ratio of IC50 for human GES-1 cells to IC50 for human HGC27 cells. Type of data set: toxicity. Particulars: GES-1 cells and HGC27 cells, read-out: Ratio IC50. A digest of the protocol: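 GES-1 normal gastric epithelial cells and HGC-27 tested by the same MTT protocol (3,000 cells/well, 24 h attachment, 72 h exposure, 570 nm). SI calculated as IC50(GES-1)/IC50(HGC-27). IC50s are means ± SD of three independent experiments.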

Consider `c1ccc(CSc2nc(Sc3nncs3)c3nc(Nc4ccccc4)sc3n2)cc1`, for which the IC50 (commonly the concentration that gives 50% inhibition) was 18.9 µM in the data set on HGC-27 [1], above 64 µM with MGC-803, 38.7 µM in the data set on MCF7 and 10.6 µM in the data set with ECa-109 cell line.
On the same counts, the results for `CCCSc1nc(Sc2ccc(C)cc2)c2nc(Nc3ccccn3)sc2n1` are 7.28 µM, above 64 µM, 34.2 µM and above 64 µM.
On the same counts, the results for `CCCSc1nc(Sc2nnc(N)s2)c2nc(Nc3ccccc3)sc2n1` are above 64 µM, 12.8 µM, above 64 µM and above 64 µM.
Take `CCCSc1nc(Sc2ncccn2)c2nc(Nc3ccccc3)sc2n1`: the IC50 was determined as 9.55 µM with HGC-27 [1], 9.82 µM with MGC-803, 13.2 µM in the data set on MCF7 and 49.6 µM in the data set on ECa-109 cell line.
On the same counts, the results for `CCCSc1nc(Sc2nncs2)c2nc(Nc3cccc4ccccc34)sc2n1` are 22.7 µM, above 64 µM, above 64 µM and above 64 µM.
On the same counts, the results for `CCCSc1nc(Sc2nncs2)c2nc(Nc3ccccn3)sc2n1` are 18.2 µM, 10.2 µM, 11.6 µM and above 64 µM.
As to `CCCSc1nc(Sc2nnnn2CCN(C)C)c2nc(Nc3ccccc3)sc2n1`, the IC50 was 6.51 µM with HGC-27 [1], 18.5 µM in the data set on MGC-803, 14.5 µM in the data set on MCF7 and above 64 µM with ECa-109 cell line.
On to `CCCSc1nc(Sc2ccc(C)cc2)c2nc(Nc3ccccc3)sc2n1`, for which the IC50 was 4.65 µM in the data set on HGC-27 [1], 4.73 µM in the data set with MGC-803, above 64 µM in the data set on MCF7 and 25 µM in the data set with ECa-109 cell line.
Consider `O=c1[nH]cc(F)c(=O)[nH]1` [FLUOROURACIL], for which the IC50 was 8.59 µM in the data set on GES1, 11 µM in the data set on HGC-27 [1], 7.21 µM with MCF7 and 5.01 µM in the data set with ECa-109 cell line.
Regarding `CCCSc1nc(Sc2ccc(Cl)cc2)c2nc(Nc3ccccc3)sc2n1`, the IC50 in the data set on HGC-27 [1] turned out to be 8.87 µM; with MGC-803 it was 9.33 µM; in the data set on MCF7 it was 44.2 µM; in the data set with ECa-109 cell line, 19.6 µM.
In the case of `CCCSc1nc(Sc2nncs2)c2nc(Nc3ccccc3)sc2n1`, the 50% inhibitory concentration (IC50) is 5.07 µM in the data set on HGC-27 [1], 10.7 µM in the data set with MGC-803, 8.55 µM with MCF7 and above 64 µM in the data set with ECa-109 cell line.
As to `Cc1ccc(Sc2nc(SCc3ccccc3)nc3sc(Nc4ccccc4)nc23)cc1`, the Activity with HGC-27 [2] is 10.01%; with HGC-27 [3], 67.9%; in the data set on HGC-27 [6], “Dose-dependent effect”; in the data set with HGC-27 [7], 31.8%; with HGC-27 [8], “Dose-dependent effect”; in the data set with HGC-27 [9] it was “Dose-dependent effect”. The Activity entry in the data set on HGC-27 [11] and with HGC-27 [12] was “Dose-dependent effect” in each case. In addition, the outcome with HGC-27 [4], in the data set on HGC-27 [5], with HGC-27 [13] and in the data set on HGC-27 [14] was Active. Moreover, the IC50 is 29.4 µM with GES1; 1.22 µM in the data set with HGC-27 [1]; 12.2 µM with MGC-803; 8.55 µM in the data set on MCF7; 2.69 µM in the data set on ECa-109 cell line. Further, in the data set with HGC-27 [10], testing at 4 µM gave an inhibition of 79%. In addition, the selectivity ratio in [15] came to 24.1.
On to `CCCSc1nc(Sc2ccc(C)cc2)c2nc(Nc3cccc4ccccc34)sc2n1`, for which the IC50 in the data set with HGC-27 [1] was above 64 µM; with MGC-803, 46.2 µM; in the data set on MCF7, above 64 µM; in the data set with ECa-109 cell line, above 64 µM.
As to `CCCSc1nc(Sc2nccn2C)c2nc(Nc3ccccc3)sc2n1`, the IC50 is 4.03 µM in the data set with HGC-27 [1], 30 µM in the data set on MGC-803, above 64 µM with MCF7 and above 64 µM in the data set on ECa-109 cell line.
Turning to `CCCSc1nc(Sc2ccc(C)cc2)c2nc(Nc3cc(OC)c(OC)c(OC)c3)sc2n1`, the IC50 is 6.03 µM in the data set with HGC-27 [1], above 64 µM with MGC-803, above 64 µM in the data set on MCF7 and 23.9 µM with ECa-109 cell line.
On to `CCCSc1nc(Sc2ncccn2)c2nc(Nc3ccccn3)sc2n1`, for which the IC50 in the data set with HGC-27 [1] is 12.2 µM; in the data set on MGC-803, 11.2 µM; with MCF7, above 64 µM; with ECa-109 cell line, above 64 µM.
In the case of `CCCSc1nc(Sc2nc3ccccc3s2)c2nc(Nc3ccccc3)sc2n1`, the IC50 with HGC-27 [1] is 12.2 µM; with MGC-803 it was 14.2 µM; in the data set on MCF7, above 64 µM; in the data set on ECa-109 cell line, 24.3 µM.
Consider `CCCSc1nc(Sc2nccs2)c2nc(Nc3ccccc3)sc2n1`, for which the IC50 is 2.21 µM in the data set on HGC-27 [1], 23.4 µM in the data set with MGC-803, above 64 µM in the data set on MCF7 and above 64 µM in the data set with ECa-109 cell line.

The values are drawn from ChEMBL document CHEMBL4130366, “Design, synthesis and antiproliferative activity of thiazolo[5,4-d]pyrimidine derivatives through the atom replacement strategy” (Eur J Med Chem, 2017).
